The subject of experiment [1] is γ-secretase. The following applies: ref Hong et al., 2011; cited from earlier work.
Experiment [2] has as its system γ-secretase. Put plainly: GM1-bound Aβ in TBS-Tx extracts of 3 mo J20 tg mice after Compound E. The format is in vivo, mouse. The essentials: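 3-month J20 transgenic mice were injected with test compound or vehicle, and brains were harvested 2.5 h or 5 h later. Brains were Dounce-homogenized in ice-cold TBS (20 mM Tris-HCl, 150 mM NaCl, pH 7.4) with protease inhibitors and spun 175,000 g for 30 min at 4 °C. The pellet was re-extracted the same way in TBS-1% Triton-X. Both extracts underwent R1282 IP, then WB: 3D6+6E10+266+2G3+21F12 for Aβ, CTβ for GM1. N=4 vehicle mice; mean ± SEM; 2-way ANOVA with Bonferroni post-test.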

As to `C[C@H](NC(=O)Cc1cc(F)cc(F)c1)C(=O)N[C@H]1N=C(c2ccccc2)c2ccccc2N(C)C1=O` [Compound E], the “t1/2 of decline in brain ISF Aβ” value in experiment [1] is reported as ~ 2 h. Moreover, the “Levels of GM1-bound Aβ in TBS-Tx” value in experiment [2] (3 mo J20 tg mice, brains harvested 2.5 h or 5 h after injection, N=3 and 4 mice) is recorded as “decreased”. Also, the “Effect on total GM1 levels in the brain” value in experiment [2] (data not shown) is “no effect”.
